Results on 8 compounds are retold here after ChEMBL document CHEMBL1133006, “Synthesis and evaluation of several new (2-chloroethyl)nitrosocarbamates as potential anticancer agents” (J Med Chem, 2000).

Values after ≈ are worked out from the molar mass of the structure shown.

Assay [1] has as its system NCI-H23. Nature of the assay: In vitro cytotoxicity was evaluated against lung NCI-H23 cells. The assay is classed as functional, cell-based. The following applies: Homo sapiens. In a few lines: (§1)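 Cells dispersed with trypsin/EDTA, suspended at 5 × 10⁴/mL and seeded in 96-well plates. Compounds dissolved in 100% DMSO, diluted in complete medium and added in 100-µL samples, eight replicate wells per concentration. Controls were mock, vehicle (DMSO in medium) and doxorubicin 200 µM. Incubation 72 h, read by XTT or neutral red uptake, IC₅₀ calculated in µM.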

Assay [2] concerns SNB-7. Briefly: In vitro cytotoxicity was evaluated againstCNS SNB-7 cells. The assay is classed as functional, cell-based. The following applies: Homo sapiens. In a few lines:
as §1

The subject of assay [3] is SK-MEL-28. Briefly: In vitro cytotoxicity was evaluated against melanoma SK-MEL-28 cells; […]. The following applies: Homo sapiens. The assay is classed as functional, cell-based. The essentials: as §1
Assay [4] deals with DLD-1 (Homo sapiens). Briefly: In vitro cytotoxicity was evaluated against colon DLD-1 cells.
In assay [5] the test system is CAKI-1 (Homo sapiens). Nature of the assay: In vitro cytotoxicity was evaluated against renal CAKI-1 cells; […].
Assay [6] is filed under the species Mus sp. Nature of the assay: Difference in the median of times poststaging for tumors of the treated (T) groups to double in mass twice compared to the median of the control (C) group. The format is functional. The essentials: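 M5076 sarcoma, 5 × 10⁶ cells implanted sc in B6C3F₁ mice (implantation = day 0). Compound given ip on days 10-14 at optimal dosage (≤LD10). T-C is the difference in median time after staging for treated versus control tumors to double in mass twice, in days.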

In assay [7] the test system is Mus sp. Briefly: Antitumor activity against subcutaneously implanted M5076 murine sarcoma in B6C3F1 mice (5x10E6) at 12.5 mg/kg on day 10 to 14, expressed tumor-free surv/total; 0/5. The assay is classed as functional. The following applies: route subcutaneous. The essentials:
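B6C3F1 mice got 5 × 10⁶ M5076 sarcoma cells sc (implant day = day 0). Drug was given ip at 12.5 mg/kg/dose on days 10-14, 5 mice per group. Tumor-free survivors/total were recorded. T-C was the difference in median time after staging for tumors to double in mass twice, treated versus control.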

The subject of assay [8] is P388. Briefly: Antitumor activity was measured by % increase in life span (ILS) of CD2F1 mice implanted with P388 murine leukemia cell at a dose of 25 mg/kg. The format is functional, Mus sp. The following applies: Mus musculus.
Assay [9] has as its system P388. Briefly: Antitumor activity measured by % increase in life span (ILS) of CD2F1 mice implanted with murine leukemia cells expressed as net log cell kill. The format is functional, Mus sp.
In assay [10] the test system is P388. Briefly: Antitumor activity against intraperitoneally implanted P388 murine leukemia in CD2F1 mice with 10E6 at 25 mg/kg on day 1, expressed tumor-free surv/total;0/5. The assay is classed as functional, Mus sp. The following applies: route intraperitoneal.
Assay [11] has as its system SNB-7. Briefly: In vitro cytotoxicity was evaluated againstCNS SNB-7 cells; 3 x 10E1. The assay is classed as functional, cell-based. The following applies: Homo sapiens. In a few lines: as §1
For assay [12], the system named is DLD-1 (Homo sapiens). Briefly: In vitro cytotoxicity was evaluated against colon DLD-1 cells; 2 x 10E1.
The test system of assay [13] is CAKI-1 (Homo sapiens). Nature of the assay: In vitro cytotoxicity was evaluated against renal CAKI-1 cells; 2 x 10E1.
In assay [14] the test system is SK-MEL-28 (Homo sapiens). Briefly: In vitro cytotoxicity was evaluated against melanoma SK-MEL-28 cells; 1 x 10e1; 1 x 10E1.
Assay [15] relates to DLD-1. Briefly: In vitro cytotoxicity was evaluated against colon DLD-1 cells; 4 x 10E1. The format is functional, cell-based. The following applies: Homo sapiens. The essentials: as §1
Assay [16] relates to CAKI-1 (Homo sapiens). Nature of the assay: In vitro cytotoxicity was evaluated against renal CAKI-1 cells.
The subject of assay [17] is SK-MEL-28 (Homo sapiens). Nature of the assay: In vitro cytotoxicity was evaluated against melanoma SK-MEL-28 cells; 3 x 10E1.
Assay [18] concerns NCI-H23. Briefly: In vitro cytotoxicity was evaluated against lung NCI-H23 cells; 1 x 10E1. The following applies: Homo sapiens. The format is functional, cell-based. In a few lines: as §1
Assay [19] relates to DLD-1 (Homo sapiens). Briefly: In vitro cytotoxicity was evaluated against colon DLD-1 cells; 1 x 10E1.
Assay [20] concerns CAKI-1 (Homo sapiens). Nature of the assay: In vitro cytotoxicity was evaluated against renal CAKI-1 cells; 3 x 10E1.
The subject of assay [21] is SK-MEL-28 (Homo sapiens). Nature of the assay: In vitro cytotoxicity was evaluated against melanoma SK-MEL-28 cells; 2 x 10E1.
Assay [22] concerns NCI-H23. Nature of the assay: In vitro cytotoxicity was evaluated against lung NCI-H23 cells; 3 x 10E1. The assay is classed as functional, cell-based. The following applies: Homo sapiens. In a few lines: as §1
Assay [23] has as its system DLD-1 (Homo sapiens). Briefly: In vitro cytotoxicity was evaluated against colon DLD-1 cells; 3 x 10E1.
In assay [24] the test system is SK-MEL-28 (Homo sapiens). Nature of the assay: In vitro cytotoxicity was evaluated against melanoma SK-MEL-28 cells.
Assay [25] relates to CAKI-1. Nature of the assay: In vitro cytotoxicity was evaluated against renal CAKI-1 cells; 3 x 10E1. The following applies: Homo sapiens. The assay is classed as functional, cell-based. The essentials:
as §1

For assay [26], the system named is DLD-1. Nature of the assay: In vitro cytotoxicity was evaluated against colon DLD-1 cells; 2 x 10E1. The following applies: Homo sapiens. The assay is classed as functional, cell-based. The essentials: as §1
Assay [27] relates to SK-MEL-28. Briefly: In vitro cytotoxicity was evaluated against melanoma SK-MEL-28 cells; 1 x 10E1. The format is functional, cell-based. The following applies: Homo sapiens. The essentials: as §1
In assay [28] the test system is SNB-7. Nature of the assay: In vitro cytotoxicity was evaluated againstCNS SNB-7 cells; 1 x 10E1. The format is functional, cell-based. The following applies: Homo sapiens. In a few lines:
as §1

As for `O=NN(CCCl)C(=O)OCc1ccccc1[N+](=O)[O-]`, the IC50 is 3 µg/mL (≈ 10.4 µM) in assay [1]; 1 µg/mL (≈ 3.48 µM) in assay [2]; 40 µg/mL (≈ 139 µM) in assay [3]; 6 µg/mL in assay [4]; 40 µg/mL (≈ 139 µM) in assay [5].
Consider `CC(=O)Oc1ccc(COC(=O)N(CCCl)N=O)cc1`, for which the T-C in assay [6] worked out at 3. For the same compound, the Survivial / total in [7] and in [10] was 0 throughout. Besides, the IC50 came to 6 µg/mL (≈ 20 µM) in [1]; 30 µg/mL (≈ 99.8 µM) in assay [11]; 20 µg/mL (≈ 66.5 µM) in assay [12]; 20 µg/mL (≈ 66.5 µM) in assay [13]; 10 µg/mL (≈ 33.3 µM) in assay [14]. The ILS at 25 mg/kg in assay [8] was 4%. Moreover, the “Net log cell kill” value in [9] was -0.3.
In the case of `O=NN(CCCl)C(=O)Oc1cncnc1`, the IC50 in [15] amounted to 40 µg/mL (≈ 173 µM); in assay [1], 2 µg/mL (≈ 8.67 µM); in [2], 6 µg/mL (≈ 26 µM); in [16] it was 6 µg/mL; in assay [17], 30 µg/mL (≈ 130 µM).
In the case of `CC(=O)Oc1ccccc1COC(=O)N(CCCl)N=O`, the IC50 in assay [2] came out at 6 µg/mL (≈ 20 µM); in assay [18], 10 µg/mL; in [19], 10 µg/mL (≈ 33.3 µM); in [20], 30 µg/mL (≈ 99.8 µM); in [21], 20 µg/mL (≈ 66.5 µM).
Consider `O=NN(CCCl)C(=O)Oc1cccnc1`, for which the concentration for half-maximal inhibition (IC50) in assay [22], in [11], in assay [23], in assay [20] and in assay [17] was greater than 30 µg/mL in each case.
On to `O=NN(CCCl)C(=O)OCc1ccc([N+](=O)[O-])cc1`, for which the half-maximal inhibitory concentration (IC50) was 1 µg/mL (≈ 3.48 µM) in assay [1]; 1 µg/mL (≈ 3.48 µM) in assay [2]; 5 µg/mL in assay [4]; 3 µg/mL in [16]; 1 µg/mL in assay [24].
With `CC(=O)OCC1OC(OC(=O)N(CCCl)N=O)C(OC(C)=O)C(OC(C)=O)C1OC(C)=O` (stereo not given), the half-maximal inhibitory concentration (IC50) in assay [25] is greater than 30 µg/mL; in assay [26] it was 20 µg/mL (≈ 41.4 µM); in assay [1] it was 3 µg/mL (≈ 6.21 µM); in [27] it was 10 µg/mL (≈ 20.7 µM); in assay [28], 10 µg/mL.
Consider `Nc1ccn([C@@H]2O[C@H](CO)[C@@H](O)[C@@H]2O)c(=O)n1` [CYTARABINE], for which the half-inhibitory concentration (IC50) in [28] (read-out: IC50) is 1000 nM; in assay [18] (read-out: IC50), 1000 nM; in [4], greater than 5000 nM; in assay [16], greater than 5000 nM; in [24] it was 1000 nM.

One may read the IC50 as the concentration that gives 50% inhibition. Usually ILS stands for the gain in survival time of treated over control animals, in per cent. Higher therefore signals a large benefit in survival.
